Measurements as given in ChEMBL document CHEMBL1154735, “A strategy to minimize reactive metabolite formation: discovery of (S)-4-(1-cyclopropyl-2-methoxyethyl)-6-[6-(difluoromethoxy)-2,5-dimethylpyridin-3-ylamino]-5-oxo-4,5-dihydropyrazine-2-carbonitrile as a potent, orally bioavailable corticotropin-releasing factor-1 receptor antagonist” (J Med Chem, 2009).
Converted amounts (≈) assume the structure as drawn.

Tests used:
Rattus norvegicus [1] = assay: Ex vivo receptor occupancy of CRF1 receptor in Sprague-Dawley rat brain parietal assessed as inhibition of [125I]sauvagine binding at 1.8 mg/kg, po after 90 mins by autoradiography; type: functional; details: 1.5 h
[2] = Half life in Sprague-Dawley rat at 2 mg/kg, iv by LC/MS/MS analysis; type: ADME, organism-based; set-up: dose 2 mg/kg, route intravenous; details: in vivo
Rattus norvegicus [3] = assay: Total plasma concentration in Sprague-Dawley rat at 1.8 mg/kg, po after 1 to 3 hrs by LC/MS/MS analysis; type: ADME, organism-based; set-up: dose 1.8 mg/kg, route oral; details: in vivo
Rattus norvegicus [4] = assay: Toxicity in Sprague-Dawley rat at 60 mg/kg after 2 weeks; type: organism-based; set-up: dose 60 mg/kg; details: in vivo, 336 h
[5] = AUC in Beagle dog at 3 mg/kg, po dosed as aqueous suspension of Labrafil M 1944CS/DMAC/polysorbate 80, 85:10:5 (v/v) after 0.25 to 24 hrs by LC/MS/MS analysis; type: ADME, organism-based, Canis lupus familiaris; set-up: time upper 24 hr, time lower 0.25 hr, dose 3 mg/kg, route oral; details: plasma
How it was run: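 Oral solution dosing at 3 mg/kg in Labrafil M 1944CS/DMAC/polysorbate 80, 85:10:5 (v/v), at 1 mL/kg, in fasted male beagle dogs (n = 2). Samples were acetonitrile-precipitated with internal standard and measured by LC/MS/MS using selected reaction monitoring in positive ion mode.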

[6] = Drug metabolism in bile duct cannulated Sprague-Dawley rat assessed as unchanged parent drug remaining in bile at 20 mg/kg, po after 24 hrs by HPLC/UV/MS analysis; type: ADME, organism-based; set-up: dose 20 mg/kg, route oral; details: read-out: Activity
How it was run: (§1)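 Male Sprague–Dawley bile duct cannulated rats (n = 3) dosed orally at 20 mg/kg in PEG/ethanol 90:10; vehicle-dosed controls (n = 3). Bile and urine pooled over 0–24 h, acetonitrile-precipitated and profiled by HPLC/UV/MS (Hydro-RP column, PDA 200–550 nm, positive-ion full and data-dependent scans).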

Liver microsomes [7] = assay: Metabolic stability in NADPH-fortified human liver microsomes assessed as GSH adduct formation at 10 uM after 30 mins by HPLC/UV/MS analysis; type: ADME, Microsome; details: 0.5 h
How it was run: (§2)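 Pooled rat or human liver microsomes 1 mg/mL, 10 μM substrate, 100 mM potassium phosphate pH 7.4, 37 °C, started with NADPH-regenerating system (1.3 mM NADP+, 3.3 mM glucose-6-phosphate, 3.3 mM MgCl2, 0.5 U/mL G6PDH); GSH 5 mM in trapping runs. Sampled 0 and 30 min, acetonitrile quench; abundance as UV peak area (330–340 nm) fraction of all drug-related components by HPLC/UV/MS.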

[8] = Solubility in simulated gastric fluid; type: physicochemical
How it was run: (§3)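 Solubility measured in simulated gastric fluid and in simulated intestinal fluid (fed state).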

Rattus norvegicus [9] = assay: Anxiolytic activity in Sprague-Dawley rat assessed as decrease in exit latency at 1.8 mg/kg, po after 60 mins by defensive withdrawal test relative to control; type: functional; set-up: scale not given: the % may be the effect or the level left
How it was run: (§4)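 Rats placed in a darkened chamber within an open illuminated field; time to emerge measured 60 min after oral dosing (0.56–3 mg/kg), n = 8; percent decrease in exit latency versus vehicle-treated animals, p < 0.05 significance.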

Rattus norvegicus [10] = assay: Plasma free concentration in Sprague-Dawley rat at 3 mg/kg, po after 1 to 3 hrs by LC/MS/MS analysis; type: ADME, organism-based; set-up: dose 3 mg/kg, route oral; details: in vivo
[11] = Volume of distribution at steady state in Sprague-Dawley rat at 2 mg/kg, iv after 0.17 to 24 hrs by LC/MS/MS analysis; type: ADME, organism-based; set-up: dose 2 mg/kg, route intravenous; details: in vivo, read-out: Vdss
How it was run: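 Sprague–Dawley rats (n = 3) dosed 2 mg/kg iv in PEG:ethanol 90:10 (v/v) at 1 mL/kg. Plasma stored at –20 °C and quantified by LC/MS/MS after acetonitrile precipitation with internal standard.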

[12] = Drug metabolism in bile duct cannulated Sprague-Dawley rat assessed as GSH adduct formation in bile at 20 mg/kg, po after 24 hrs by HPLC/UV/MS analysis; type: ADME, organism-based; set-up: dose 20 mg/kg, route oral; details: in vivo; how it was run: as §1
[13] = Metabolic stability in human liver microsomes assessed as compound remaining at 3 uM after 10 mins by HPLC/UV/MS analysis; type: ADME, Microsome; details: read-out: Stability
[14] = Aqueous solubility at pH 1; type: physicochemical
[15] = Fraction unbound in human serum after 3 to 7 hrs by equilibrium dialysis; type: ADME, cell-free
How it was run: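 Human serum spiked with compound, equilibrium-dialysed against isotonic phosphate buffer for 3 or 7 h (depending on system) at 37 °C; both sides measured by LC/MS/MS, unbound fraction as buffer/serum concentration ratio.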

[16] = Clearance in Sprague-Dawley rat at 2 mg/kg, iv after 0.17 to 24 hrs by LC/MS/MS analysis; type: ADME, organism-based; set-up: dose 2 mg/kg, route intravenous; details: in vivo
Rattus norvegicus [17] = assay: Ex vivo receptor occupancy of CRF1 receptor in Sprague-Dawley rat brain parietal assessed as inhibition of [125I]sauvagine binding at 0.56 mg/kg, po after 90 mins by autoradiography; type: functional; details: 1.5 h
[18] = Oral bioavailability in Sprague-Dawley rat at 10 mg/kg dosed as aqueous suspension of Labrafil M 1944CS/DMAC/polysorbate 80, 85:10:5 (v/v) after 0.25 to 24 hrs by LC/MS/MS analysis; type: ADME, organism-based; details: in vivo
Rattus norvegicus [19] = assay: Ex vivo receptor occupancy of CRF1 receptor in Sprague-Dawley rat brain parietal assessed as inhibition of [125I]sauvagine binding at 1 mg/kg, po after 90 mins by autoradiography; type: functional; details: 1.5 h
[20] = AUC in Sprague-Dawley rat at 10 mg/kg, po dosed as aqueous suspension of Labrafil M 1944CS/DMAC/polysorbate 80, 85:10:5 (v/v) after 0.25 to 24 hrs by LC/MS/MS analysis; type: ADME, organism-based; set-up: time 0.25-24 hr, dose 10 mg/kg, route oral; details: plasma
[21] = Metabolic stability in rat liver microsomes assessed as compound remaining at 3 uM after 10 mins by HPLC/UV/MS analysis; type: ADME, Microsome; details: read-out: Stability
How it was run: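 Pooled human or rat liver microsomes (1 mg/mL protein) with 3 μM compound and 1.3 mM NADPH in 100 mM sodium phosphate pH 7.4 at 37 °C; final 0.015% DMSO, 0.985% acetonitrile; stopped at 0 and 10 min, percent remaining by LC/MS/MS.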

[22] = Octanol-water partition coefficient, log D at pH 7.4; type: physicochemical
How it was run: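 Partitioning between octanol and water at pH 7.4.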

[23] = AUC in Sprague-Dawley rat at 10 mg/kg, po dosed as aqueous suspension of 1% polysorbate 80 in 0.5% methylcellulose after 0.25 to 24 hrs by LC/MS/MS analysis; type: ADME, organism-based; set-up: time upper 24 hr, time lower 0.25 hr, dose 10 mg/kg, route oral; details: in vivo
Rattus norvegicus [24] = assay: Toxicity in Sprague-Dawley rat at 175 mg/kg after 2 weeks; type: organism-based; set-up: dose 175 mg/kg; details: in vivo, 336 h
Liver microsomes [25] = assay: Metabolic stability in NADPH-fortified rat liver microsomes assessed as pyrazinone oxidation metabolite formation at 10 uM after 30 mins by HPLC/UV/MS analysis; type: ADME, Microsome; details: 0.5 h; how it was run: as §2
Liver microsomes [26] = assay: Metabolic stability in NADPH-fortified rat liver microsomes assessed as GSH adduct formation at 10 uM after 30 mins by HPLC/UV/MS analysis; type: ADME, Microsome; details: 0.5 h; how it was run: as §2
[27] = Solubility in simulated intestinal fluid; type: physicochemical; how it was run: as §3
Liver microsomes [28] = assay: Metabolic stability in NADPH-fortified human liver microsomes assessed as pyrazinone oxidation metabolite formation at 10 uM after 30 mins by HPLC/UV/MS analysis; type: ADME, Microsome; details: 0.5 h; how it was run: as §2
Rattus norvegicus [29] = assay: Anxiolytic activity in Sprague-Dawley rat assessed as decrease in exit latency at 0.56 mg/kg, po after 60 mins by defensive withdrawal test relative to control; type: functional; set-up: scale not given: the % may be the effect or the level left; how it was run: as §4

half-life [2]: 558 min | concentration (Rattus norvegicus [3]): 83 nM | AUC [5]: 17 µM·h | dose excreted at 24 h [6]: 3% | Activity (Liver microsomes [7]): 1% | solubility [8]: 15 µg/mL (≈ 37 µM) | Cp(f) (Rattus norvegicus [10]): 5 nM | Vd [11]: 11 L/kg | Activity [12]: 0.1% | remaining at 10 min, 3 µM [13]: 74% | solubility [14]: 3 µg/mL (≈ 7.4 µM) | fraction unbound [15]: 0.035 | clearance [16]: 29 mL/min/kg | bioavailability [18]: 66% | AUC [20]: 8.8 µM·h | remaining at 10 min, 3 µM [21]: 70% | logD [22]: 3.9 | AUC [23]: 4.1 µM·h | Activity (Liver microsomes [25]): < 1% | Activity (Liver microsomes [26]): 3% | solubility [27]: 7.4 µg/mL (≈ 18.3 µM) | Activity (Liver microsomes [28]): < 1%
SMILES: COC[C@H](C1CC1)n1cc(C#N)nc(Nc2cc(C)c(OC(F)F)nc2C)c1=O
inhibition in vivo at 1.8 mg/kg (Rattus norvegicus [1]): 71% | Activity (Rattus norvegicus [4]): Non-toxic | Activity (Rattus norvegicus [9]): 60% | inhibition in vivo at 0.56 mg/kg (Rattus norvegicus [17]): 39% | inhibition in vivo at 1 mg/kg (Rattus norvegicus [19]): 43% | Activity (Rattus norvegicus [24]): Non-toxic | Activity (Rattus norvegicus [29]): 7%
